ChEMBL document CHEMBL1157401, “Anticancer activity of isoobtusilactone A from Cinnamomum kotoense: involvement of apoptosis, cell-cycle dysregulation, mitochondria regulation, and reactive oxygen species” (J Nat Prod, 2008)
Activity calls are given as the source filed them. No cut-off for these calls is given here.

Key:
A549 [1] = assay: Cell cycle arrest in human A549 cells assessed as accumulation at subG1 phase at 100 uM after 48 hrs; format: functional
Procedure, shortened: (§1)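 Flow cytometry of cell cycle: A549 (5 × 10^5 per 60 mm dish) treated next day with 50 or 100 µM for 24, 48 or 72 h. Adherent and floating cells pooled, fixed in PBS-MeOH 1:2 at 4 °C for at least 18 h, then stained 30 min in the dark with PI 50 µg/mL plus RNase A 50 µg/mL. Sub-G1 taken as the subdiploid fraction; at least three runs.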

A549 [2] = assay: Cell cycle arrest in human A549 cells assessed as accumulation at G1 phase at 100 uM after 72 hrs; format: functional; procedure, shortened: as §1
A549 [3] = assay: Cell cycle arrest in human A549 cells assessed as accumulation at S phase at 100 uM after 72 hrs; format: functional; procedure, shortened: as §1
A549 [4] = assay: Cell cycle arrest in human A549 cells assessed as accumulation at G2/M phase at 100 uM after 72 hrs; format: functional; procedure, shortened: as §1
A549 [5] = assay: Cell cycle arrest in human A549 cells assessed as accumulation at subG1 phase at 100 uM after 72 hrs; format: functional; procedure, shortened: as §1
A549 [6] = assay: Induction of apoptosis in human A549 cells assessed as DNA fragmentation after 12 hrs; format: functional, cell-based
Procedure, shortened: (§2)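 Apoptosis by cytoplasmic mono- and oligonucleosomes (nucleosome ELISA): A549 cells given 1, 10 or 100 µM for 6, 12, 18 or 24 h and lysed, then lysate assayed photometrically. Expressed relative to control; three experiments, mean ± SE, ANOVA with Dunnett's test.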

A549 [7] = assay: Induction of apoptosis in human A549 cells assessed as DNA fragmentation after 24 hrs; format: functional, cell-based; procedure, shortened: as §2
A549 [8] = assay: Induction of apoptosis in human A549 cells assessed as apoptotic nucleosome at 1 uM after 6 hrs; format: functional; procedure, shortened: as §2
A549 [9] = assay: Induction of apoptosis in human A549 cells assessed as apoptotic nucleosome at 1 uM after 24 hrs; format: functional; procedure, shortened: as §2
A549 [10] = assay: Induction of apoptosis in human A549 cells assessed as apoptotic nucleosome at 100 uM after 6 hrs; format: functional; procedure, shortened: as §2
A549 [11] = assay: Induction of apoptosis in human A549 cells assessed as apoptotic nucleosome at 100 uM after 24 hrs; format: functional; procedure, shortened: as §2
A549 [12] = assay: Induction of p53 level in human A549 cells at 100 uM after 12 hrs by ELISA; format: functional, cell-based
Procedure, shortened: (§3)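 p53, p21/WAF1 and p27kip1 in A549 lysates by sandwich ELISA after 1, 10 or 100 µM for 6-24 h. Lysate incubated 2 h for p53 and p27kip1, 1 h for p21, at room temperature. HRP-streptavidin and TMB used, absorbance read at 450 nm, values from standard curves. Three experiments, mean ± SE.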

A549 [13] = assay: Induction of p21/WAF1 protein level in human A549 cells at 100 uM after 18 hrs by ELISA; format: functional, cell-based; procedure, shortened: as §3
A549 [14] = assay: Increase in Bax level in human A549 cells after 6 hrs by ELISA; format: functional, cell-based
Procedure, shortened: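 Bax and Bcl-2 in A549 lysates by sandwich ELISA after 1, 10 or 100 µM for 6-24 h. Lysate incubated 1 h at room temperature, HRP-streptavidin and TMB used, absorbance read at 450 nm. Levels interpolated from protein standard curves and compared with vehicle; three experiments, mean ± SE, ANOVA with Dunnett's test.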

A549 [15] = assay: Decrease in mitochondrial potential in human A549 cells assessed as decrease in fluorescent intensity of rhodamine 123 staining; format: functional, cell-based
Procedure, shortened: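 Mitochondrial membrane potential: A549 cells with or without 100 µM for 6, 12, 18 or 24 h, then moved to serum-free medium containing 10 µM rhodamine 123 for 15 min at 37 °C. Cells collected and fluorescence read within 15 min, ex 490 / em 515 nm.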

A549 [16] = assay: Induction of cytochrome C release in human A549 cells by ELISA; format: functional, cell-based; conditions: TDE = time-dependent effect
Procedure, shortened: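 Cytochrome c release: A549 cells given 100 µM or DMSO vehicle for 6, 12, 18 or 24 h at 37 °C. Cytosolic fraction taken by digitonin permeabilization and mitochondrial fraction by detergent lysis, each measured by cytochrome c ELISA. Three experiments, mean ± SE.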

A549 [17] = assay: Induction of apoptosis in human A549 cells assessed as caspase 9 activation at 100 uM; format: functional, cell-based
Procedure, shortened: (§4)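 Caspase-9 and caspase-3 activity: A549 cells given 100 µM for 6-24 h and lysed on ice 1 h. 80 µg lysate incubated with substrate at pH 7.2, 37 °C, 1 h in the dark. Caspase-9 read colorimetrically at 405 nm and caspase-3 with AFC substrate, ex 400 / em 520 nm. Reported as percent change versus the 0 h group.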

A549 [18] = assay: Induction of apoptosis in human A549 cells assessed as caspase 3 activation at 100 uM; format: functional, cell-based; procedure, shortened: as §4
A549 [19] = assay: Antioxidant activity in human A549 cells assessed as increase in dichlorofluorescein florescence intensity after 30 mins relative to untreated cells; format: functional, cell-based
Procedure, shortened: (§5)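 Intracellular ROS (H2O2/peroxide) by DCF fluorescence: A549 cells at 80% confluence exposed to 100 µM for 30 min, then 10 µM DCFH-DA 30 min in the dark, trypsinized and resuspended in PBS. Read by flow cytometry, ex 488 / em 525-550 nm. For scavenger tests, NAC (10 mM) or other agents given 30 min before compound.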

A549 [20] = assay: Antioxidant activity in human A549 cells assessed as N-acetyl-l-cysteine-induced production of H2O2; format: functional, cell-based; procedure, shortened: as §5
A549 [21] = assay: Reversal of antiproliferative activity against human A549 cells in presence of N-acetyl-l-cysteine; format: functional, cell-based
Procedure, shortened: (§6)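 ROS-dependence of growth inhibition: A549 cells pretreated with NAC (10 mM) or L-NAME (100 µM) for 2 h, then 100 µM compound for 24 h. Proliferation read by MTT assay at OD 570 nm.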

A549 [22] = assay: Reversal of antiproliferative activity against human A549 cells in presence of nitro-L-arginine methyl ester; format: functional, cell-based; procedure, shortened: as §6
A549 [23] = assay: Inhibition of migration in human A549 cells; format: functional, cell-based
Procedure, shortened: (§7)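 Transwell migration with 8 µm inserts, or Matrigel-coated inserts for invasion: 5 × 10^4 A549 cells in serum-free medium placed in the upper chamber over medium with 10% FBS, 24 h at 37 °C, 5% CO2. Migrated cells stained, dye extracted and read at 560 nm. Reported as percent of control; compound tested at 1 and 10 µM, with NAC pretreatment in reversal tests.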

A549 [24] = assay: Inhibition of invasion in human A549 cells; format: functional, cell-based; procedure, shortened: as §7
A549 [25] = assay: Reversal of inhibition of migration in human A549 cells at 10 uM in presence of N-acetyl-l-cysteine; format: functional, cell-based; procedure, shortened: as §7
A549 [26] = assay: Reversal of inhibition of invasion in human A549 cells at 10 uM in presence of N-acetyl-l-cysteine; format: functional, cell-based; procedure, shortened: as §7
A549 [27] = assay: Induction of p27kip1 level in human A549 cells at 100 uM after 18 hrs by ELISA; format: functional, cell-based; procedure, shortened: as §3

C=C1OC(=O)/C(=C/CCCCCCCCCCCCC)[C@@H]1O [ISOOBTUSILACTONE A]
Activity (A549 [1]): 47.64%
Activity (A549 [2]): 41.73%
Activity (A549 [3]): 16.24%
Activity (A549 [4]): 42.03%
Activity (A549 [5]): 60.25%
Activity (A549 [6]): Active
Activity (A549 [7]): Active
Activity (A549 [8]): 3.5
Activity (A549 [9]): 16
Activity (A549 [10]): 4.5
Activity (A549 [11]): 25
Activity (A549 [12]): Active
Activity (A549 [13]): Active
Activity (A549 [14]): Active
Activity (A549 [15]): Active
Activity (A549 [16]): tde
Activity (A549 [17]): Active
Activity (A549 [18]): Active
Activity (A549 [19]): Active
Activity (A549 [20]): Active
Activity (A549 [21]): inactive
Activity (A549 [22]): Active
Activity (A549 [23]): Active
Activity (A549 [24]): Active
Activity (A549 [25]): Active
Activity (A549 [26]): Active
Activity (A549 [27]): Active
